Assay results: ChEMBL document CHEMBL4689842, “EUbOPEN Chemogenomics Library wave 1” (2021)

Tested on: Fibroblast
Assay: Multiplex assay against human fibroblast
Format: toxicity, cell-based
In short: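 On a CQ1 microscope at 37°C and 5% CO2, live cells were imaged after compound addition. They had been stained at seeding with Hoechst33342, BioTracker Green Microtubule Cytoskeleton Dye, MitoTracker Red and Annexin V Alexa Fluor 680. CellPathfinder machine-learning gating assigned cells to Hoechst high-intensity objects or normal cells, normal cells to healthy, pyknosed or fragmented nuclei, and pyknosed cells to mitotic or apoptotic. Tubulin, mitochondrial-mass and membrane-permeability phenotypes are per cents of healthy-nucleus cells.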

[1] = 12 h, 1 µM, compound concentration 1 uM, replicate 1
[2] = 12 h, 1 µM, compound concentration 1 uM, replicate 2
[3] = 12 h, 10 µM, compound concentration 10 uM, replicate 1
[4] = 12 h, 10 µM, compound concentration 10 uM, replicate 2
[5] = 24 h, 1 µM, compound concentration 1 uM, replicate 1
[6] = 24 h, 1 µM, compound concentration 1 uM, replicate 2
[7] = 24 h, 10 µM, compound concentration 10 uM, replicate 1
[8] = 24 h, 10 µM, compound concentration 10 uM, replicate 2
[9] = 48 h, 1 µM, compound concentration 1 uM, replicate 1
[10] = 48 h, 1 µM, compound concentration 1 uM, replicate 2
[11] = 48 h, 10 µM, compound concentration 10 uM, replicate 1
[12] = 48 h, 10 µM, compound concentration 10 uM, replicate 2

COc1cc2ncn(-c3cc(OCc4ccccc4C(F)(F)F)c(C(N)=O)s3)c2cc1OC [GW843682X]
Population Apoptotic (%) [1]: 62%
Population Fragmented Nuclei (%) [1]: 29%
Population Healthy Nuclei (%) [1]: 40%
Population Hoechst High Intensity Objects (%) [1]: 14%
Population Membrane Permeable-Phenotype (%) [1]: 28%
Population Mitochondria Different-Phenotype (%) [1]: 2%
Population Mitotic Cells (%) [1]: 37%
Population Normal (%) [1]: 85%
Population Pyknosed Nuclei (%) [1]: 29%
Population Tubulin-Different-Phenotype (%) [1]: 54%
Total Cell Count [1]: 145
Population Apoptotic (%) [2]: 50%
Population Fragmented Nuclei (%) [2]: 9%
Population Healthy Nuclei (%) [2]: 80%
Population Hoechst High Intensity Objects (%) [2]: 10%
Population Membrane Permeable-Phenotype (%) [2]: 12%
Population Mitochondria Different-Phenotype (%) [2]: 10%
Population Mitotic Cells (%) [2]: 50%
Population Normal (%) [2]: 89%
Population Pyknosed Nuclei (%) [2]: 9%
Population Tubulin-Different-Phenotype (%) [2]: 20%
Total Cell Count [2]: 83
Population Apoptotic (%) [3]: 54%
Population Fragmented Nuclei (%) [3]: 18%
Population Healthy Nuclei (%) [3]: 40%
Population Hoechst High Intensity Objects (%) [3]: 17%
Population Membrane Permeable-Phenotype (%) [3]: 19%
Population Mitochondria Different-Phenotype (%) [3]: 29%
Population Mitotic Cells (%) [3]: 45%
Population Normal (%) [3]: 82%
Population Pyknosed Nuclei (%) [3]: 41%
Population Tubulin-Different-Phenotype (%) [3]: 88%
Total Cell Count [3]: 182
Population Apoptotic (%) [4]: 50%
Population Fragmented Nuclei (%) [4]: 13%
Population Healthy Nuclei (%) [4]: 75%
Population Hoechst High Intensity Objects (%) [4]: 6%
Population Membrane Permeable-Phenotype (%) [4]: 25%
Population Mitochondria Different-Phenotype (%) [4]: 88%
Population Mitotic Cells (%) [4]: 50%
Population Normal (%) [4]: 93%
Population Pyknosed Nuclei (%) [4]: 11%
Population Tubulin-Different-Phenotype (%) [4]: 98%
Total Cell Count [4]: 68
Population Apoptotic (%) [5]: 61%
Population Fragmented Nuclei (%) [5]: 27%
Population Healthy Nuclei (%) [5]: 45%
Population Hoechst High Intensity Objects (%) [5]: 16%
Population Membrane Permeable-Phenotype (%) [5]: 28%
Population Mitochondria Different-Phenotype (%) [5]: 7%
Population Mitotic Cells (%) [5]: 38%
Population Normal (%) [5]: 83%
Population Pyknosed Nuclei (%) [5]: 26%
Population Tubulin-Different-Phenotype (%) [5]: 66%
Total Cell Count [5]: 139
Population Apoptotic (%) [6]: 55%
Population Fragmented Nuclei (%) [6]: 11%
Population Healthy Nuclei (%) [6]: 74%
Population Hoechst High Intensity Objects (%) [6]: 5%
Population Membrane Permeable-Phenotype (%) [6]: 10%
Population Mitochondria Different-Phenotype (%) [6]: 19%
Population Mitotic Cells (%) [6]: 44%
Population Normal (%) [6]: 94%
Population Pyknosed Nuclei (%) [6]: 14%
Population Tubulin-Different-Phenotype (%) [6]: 17%
Total Cell Count [6]: 85
Population Apoptotic (%) [7]: 74%
Population Fragmented Nuclei (%) [7]: 14%
Population Healthy Nuclei (%) [7]: 41%
Population Hoechst High Intensity Objects (%) [7]: 21%
Population Membrane Permeable-Phenotype (%) [7]: 25%
Population Mitochondria Different-Phenotype (%) [7]: 32%
Population Mitotic Cells (%) [7]: 25%
Population Normal (%) [7]: 78%
Population Pyknosed Nuclei (%) [7]: 43%
Population Tubulin-Different-Phenotype (%) [7]: 94%
Total Cell Count [7]: 171
Population Apoptotic (%) [8]: 50%
Population Fragmented Nuclei (%) [8]: 13%
Population Healthy Nuclei (%) [8]: 69%
Population Hoechst High Intensity Objects (%) [8]: 9%
Population Membrane Permeable-Phenotype (%) [8]: 41%
Population Mitochondria Different-Phenotype (%) [8]: 91%
Population Mitotic Cells (%) [8]: 50%
Population Normal (%) [8]: 90%
Population Pyknosed Nuclei (%) [8]: 17%
Population Tubulin-Different-Phenotype (%) [8]: 97%
Total Cell Count [8]: 67
Population Apoptotic (%) [9]: 52%
Population Fragmented Nuclei (%) [9]: 39%
Population Healthy Nuclei (%) [9]: 38%
Population Hoechst High Intensity Objects (%) [9]: 18%
Population Membrane Permeable-Phenotype (%) [9]: 21%
Population Mitochondria Different-Phenotype (%) [9]: 7%
Population Mitotic Cells (%) [9]: 47%
Population Normal (%) [9]: 81%
Population Pyknosed Nuclei (%) [9]: 21%
Population Tubulin-Different-Phenotype (%) [9]: 65%
Total Cell Count [9]: 130
Population Apoptotic (%) [10]: 75%
Population Fragmented Nuclei (%) [10]: 22%
Population Healthy Nuclei (%) [10]: 73%
Population Hoechst High Intensity Objects (%) [10]: 9%
Population Membrane Permeable-Phenotype (%) [10]: 13%
Population Mitochondria Different-Phenotype (%) [10]: 1%
Population Mitotic Cells (%) [10]: 25%
Population Normal (%) [10]: 90%
Population Pyknosed Nuclei (%) [10]: 3%
Population Tubulin-Different-Phenotype (%) [10]: 53%
Total Cell Count [10]: 120
Population Apoptotic (%) [11]: 61%
Population Fragmented Nuclei (%) [11]: 27%
Population Healthy Nuclei (%) [11]: 45%
Population Hoechst High Intensity Objects (%) [11]: 19%
Population Membrane Permeable-Phenotype (%) [11]: 24%
Population Mitochondria Different-Phenotype (%) [11]: 13%
Population Mitotic Cells (%) [11]: 38%
Population Normal (%) [11]: 80%
Population Pyknosed Nuclei (%) [11]: 27%
Population Tubulin-Different-Phenotype (%) [11]: 95%
Total Cell Count [11]: 177
Population Apoptotic (%) [12]: 50%
Population Fragmented Nuclei (%) [12]: 29%
Population Healthy Nuclei (%) [12]: 55%
Population Hoechst High Intensity Objects (%) [12]: 16%
Population Membrane Permeable-Phenotype (%) [12]: 6%
Population Mitochondria Different-Phenotype (%) [12]: 21%
Population Mitotic Cells (%) [12]: 50%
Population Normal (%) [12]: 83%
Population Pyknosed Nuclei (%) [12]: 14%
Population Tubulin-Different-Phenotype (%) [12]: 92%
Total Cell Count [12]: 162
